# Experimental data reported in ChEMBL document CHEMBL5126614 (ACS Med Chem Lett, 2022).
# Calls of active or inactive are those of the source. No cut-off for these calls is given here.
# Assays:
# Macaca mulatta = species on record: Macaca mulatta; assay: Selectivity ratio of EC50 for rhesus monkey GCGR to EC50 for rhesus monkey GLP1R
# [1] = Solubility of compound at pH 3 to 5; type: physicochemical; settings: buffer
# [2] = Solubility of compound at pH 7; type: physicochemical; settings: buffer
# Homo sapiens = species on record: Homo sapiens; assay: Selectivity ratio of EC50 for human GCGR expressed in frozen cells to EC50 for human GLP1R expressed in frozen cells; type: cell-based
# [3] = Agonist activity at rhesus monkey GCGR; set-up: species or system Macaca mulatta
# [4] = Agonist activity at rhesus monkey GLP1R; set-up: species or system Macaca mulatta
# [5] = Solubility of compound at pH 8; type: physicochemical; settings: buffer
# Dipeptidyl peptidase 4 = Dipeptidyl peptidase 4 (Homo sapiens, UniProt P27487); assay: Stability of compound assessed as DPP4 (unknown origin)-mediated hydrolysis; type: ADME
# Chain of Dipeptidyl peptidase 4 (P27487 whole entry): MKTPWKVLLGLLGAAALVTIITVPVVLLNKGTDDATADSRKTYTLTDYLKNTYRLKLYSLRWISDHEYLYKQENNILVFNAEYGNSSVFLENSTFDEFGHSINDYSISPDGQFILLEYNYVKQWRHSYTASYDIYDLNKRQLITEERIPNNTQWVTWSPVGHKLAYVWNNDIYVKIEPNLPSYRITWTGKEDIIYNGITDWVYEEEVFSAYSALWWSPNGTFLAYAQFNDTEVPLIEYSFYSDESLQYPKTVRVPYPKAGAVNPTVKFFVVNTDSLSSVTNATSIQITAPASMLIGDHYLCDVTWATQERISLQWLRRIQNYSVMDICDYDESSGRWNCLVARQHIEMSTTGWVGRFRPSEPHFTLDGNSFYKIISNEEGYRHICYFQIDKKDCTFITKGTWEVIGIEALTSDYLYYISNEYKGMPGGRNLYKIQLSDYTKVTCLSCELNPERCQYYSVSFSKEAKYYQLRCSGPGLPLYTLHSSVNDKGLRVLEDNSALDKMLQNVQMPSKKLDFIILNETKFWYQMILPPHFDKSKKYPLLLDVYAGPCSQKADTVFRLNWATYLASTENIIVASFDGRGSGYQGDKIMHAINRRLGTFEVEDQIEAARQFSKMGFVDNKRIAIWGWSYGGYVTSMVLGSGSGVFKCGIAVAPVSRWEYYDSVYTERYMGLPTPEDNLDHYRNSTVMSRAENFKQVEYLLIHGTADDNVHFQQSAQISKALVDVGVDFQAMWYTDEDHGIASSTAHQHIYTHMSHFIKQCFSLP
# Procedure, shortened: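 Peptide incubated overnight at 37 °C with DPP-IV enzyme. Stability judged by receptor bioactivity measured after incubation.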
# Rhesus monkey [6] = assay: Anti-obesity activity in type 2 diabetes rhesus monkey model assessed as weight loss at 3 ug/kg, sc qd for 3 weeks relative to control; type: functional, Macaca mulatta; settings: dose 3 µg/kg
# Rhesus monkey [7] = assay: Anti-obesity activity in type 2 diabetes rhesus monkey model assessed as reduction in cumulative food intake at 3 ug/kg, sc qd for 3 weeks and measured daily for 21 days relative to baseline; type: functional, Macaca mulatta; set-up: scale not given: the % may be the effect or the level left; settings: dose 3 µg/kg
# Rhesus monkey [8] = assay: Antidiabetic activity in type 2 diabetes rhesus monkey model assessed as reduction in fasting glucose level at 3 ug/kg, sc qd for 3 weeks and measured on day 22 by intravenous glucose tolerance test; type: functional, organism-based; settings: Macaca mulatta, dose 3.0 µg/kg, time 22.0 day
# Procedure, shortened: (§1)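 Type 2 diabetic rhesus monkeys received daily dosing for 3 weeks, alongside vehicle and a liraglutide benchmark at 30 μg/kg. Fasting plasma glucose was compared with baseline or vehicle, and fasting insulin with vehicle.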
# Rhesus monkey [9] = assay: Anti-obesity activity in type 2 diabetes rhesus monkey model assessed as increase in FGF21 expression at 3 ug/kg, sc qd for 3 weeks and measured on day 22 relative to baseline; type: functional, Macaca mulatta; settings: dose 3 µg/kg, time 22 day
# Rhesus monkey [10] = assay: Anti-obesity activity in type 2 diabetes rhesus monkey model assessed as increase in free fatty acid level at 3 ug/kg, sc qd for 3 weeks and measured on day 22 relative to control; type: functional, Macaca mulatta; settings: dose 3 µg/kg, time 22 day
# Rhesus monkey [11] = assay: Antidiabetic activity in type 2 diabetes rhesus monkey model assessed as reduction in fasting insulin level at 3 ug/kg, sc qd for 3 weeks and measured on day 22 relative to control; type: functional, Macaca mulatta; set-up: scale not given: the % may be the effect or the level left; settings: dose 3 µg/kg, time 22 day; procedure, shortened: as §1
# Rhesus monkey [12] = assay: Antidiabetic activity in type 2 diabetes rhesus monkey model assessed as HOMA-IR at 3 ug/kg, sc qd for 3 weeks and measured on day 22 (reference value: 9.6 +/- 1.9); type: functional, Macaca mulatta; settings: dose 3 µg/kg, time 22 day
# [13] = AUC (0 to infinity) in Wistar-Han rat at 0.1 mg/kg, iv by LC-MS analysis; type: ADME, organism-based; set-up: time infinity, dose 0.1 mg/kg, route iv; settings: in vivo
# Procedure, shortened: (§2)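 Single IV or SC dose in male Wistar Han naïve rats and in rhesus monkeys, n = 3 animals per group. Peptide formulated in mannitol buffer (5% mannitol, 5 mM sodium phosphate, pH 8). Plasma concentration–time profiles were measured and peptide levels quantified by LCMS assay.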
# [14] = Plasma clearance in Wistar-Han rat at 0.1 mg/kg, iv by LC-MS analysis; type: ADME, organism-based; procedure, shortened: as §2
# [15] = Volume of distribution at steady state in Wistar-Han rat at 0.1 mg/kg, iv by LC-MS analysis; type: ADME, organism-based; settings: in vivo, read-out: Vdss; procedure, shortened: as §2
# [16] = Elimination half life in Wistar-Han rat at 0.1 mg/kg, iv by LC-MS analysis; type: ADME, organism-based; settings: in vivo, read-out: beta t1/2 (converted); procedure, shortened: as §2
# [17] = AUC (0 to infinity) in Wistar-Han rat at 0.2 mg/kg, sc by LC-MS analysis; type: ADME, organism-based; set-up: time infinity, dose 0.2 mg/kg, route sc; settings: in vivo; procedure, shortened: as §2
# [18] = Cmax in Wistar-Han rat at 0.2 mg/kg, sc by LC-MS analysis; type: ADME, organism-based; set-up: dose 0.2 mg/kg, route sc; settings: in vivo; procedure, shortened: as §2
# [19] = Tmax in Wistar-Han rat at 0.2 mg/kg, sc by LC-MS analysis; type: ADME, organism-based; settings: in vivo; procedure, shortened: as §2
# [20] = Bioavailability in Wistar-Han rat at 0.2 mg/kg, sc by LC-MS analysis; type: ADME, organism-based; settings: in vivo; procedure, shortened: as §2
# Rhesus monkey [21] = assay: Potency index, ratio of compound to liraglutide anti-obesity activity in type 2 diabetes rhesus monkey model assessed as reduction in body weight; type: functional, Macaca mulatta
# [22] = AUC (0 to infinity) in rhesus monkey at 0.01 mg/kg, iv by LC-MS analysis; type: ADME, organism-based, Macaca mulatta; set-up: time infinity, dose 0.01 mg/kg, route iv; settings: in vivo; procedure, shortened: as §2
# [23] = Plasma clearance in rhesus monkey at 0.01 mg/kg, iv by LC-MS analysis; type: ADME, organism-based, Macaca mulatta; procedure, shortened: as §2
# [24] = Volume of distribution at steady state in rhesus monkey at 0.01 mg/kg, iv by LC-MS analysis; type: ADME, organism-based, Macaca mulatta; settings: in vivo, read-out: Vdss; procedure, shortened: as §2
# [25] = Terminal half life in rhesus monkey at 0.01 mg/kg, iv by LC-MS analysis; type: ADME, organism-based, Macaca mulatta; settings: in vivo, read-out: beta t1/2 (converted); procedure, shortened: as §2
# [26] = AUC (0 to infinity) in rhesus monkey at 0.05 mg/kg, sc by LC-MS analysis; type: ADME, organism-based, Macaca mulatta; set-up: time infinity, dose 0.05 mg/kg, route sc; settings: in vivo; procedure, shortened: as §2
# [27] = Cmax in rhesus monkey at 0.05 mg/kg, sc by LC-MS analysis; type: ADME, organism-based, Macaca mulatta; set-up: dose 0.05 mg/kg, route sc; settings: in vivo; procedure, shortened: as §2
# [28] = Tmax in rhesus monkey at 0.05 mg/kg, sc by LC-MS analysis; type: ADME, organism-based, Macaca mulatta; settings: in vivo; procedure, shortened: as §2
# [29] = Bioavailability in rhesus monkey at 0.05 mg/kg, sc by LC-MS analysis; type: ADME, organism-based, Macaca mulatta; settings: in vivo; procedure, shortened: as §2
# Rhesus monkey [30] = assay: Potency index, ratio of compound to liraglutide anti-obesity activity in type 2 diabetes rhesus monkey model assessed as […] in FGF21 expression; type: functional, Macaca mulatta
# [31] = Toxicity in rat; settings: in vivo
# [32] = Toxicity in rhesus monkey; set-up: species or system Macaca mulatta; settings: in vivo
# Rhesus monkey [33] = assay: Antidiabetic activity in type 2 diabetes rhesus monkey model assessed as increase in total adiponectin level at 3 ug/kg, sc qd for 3 weeks and measured on day 22; settings: Macaca mulatta, dose 3.0 µg/kg, time 22.0 day
# Rhesus monkey [34] = assay: Anti-obesity activity in type 2 diabetes rhesus monkey model assessed as increase in fasting ketone beta-hydroxybutyrate level at 3 ug/kg, sc qd for 3 weeks and measured on day 22 relative to control; settings: dose 3 µg/kg, time 22 day
structure (smiles),measurement,setting,value
CCCCCCCCCCCCCCCC(=O)N[C@@H](CCC(=O)N[C@@H](CCC(=O)NCCCC[C@H](NC(=O)[C@H](CC(=O)O)NC(=O)[C@H](CO)NC(=O)[C@@H](NC(=O)[C@H](Cc1ccccc1)NC(=O)[C@@H](NC(=O)CNC(=O)[C@H](CCC(N)=O)NC(=O)[C@@H](CO)NC(=O)[C@@H](N)Cc1cnc[nH]1)[C@@H](C)O)[C@@H](C)O)C(=O)N[C@@H](CO)C(=O)N[C@@H](CCCCN)C(=O)N[C@@H](Cc1ccc(O)cc1)C(=O)N[C@@H](CC(C)C)C(=O)N[C@@H](CC(=O)O)C(=O)N[C@@H](C)C(=O)N[C@@H](CCCNC(=N)N)C(=O)N[C@@H](C)C(=O)N[C@@H](C)C(=O)N[C@@H](CCC(N)=O)C(=O)N[C@@H](CC(=O)O)C(=O)N[C@@H](Cc1ccccc1)C(=O)N[C@H](C(=O)N[C@@H](CCC(N)=O)C(=O)N[C@@H](Cc1c[nH]c2ccccc12)C(=O)N[C@@H](CC(C)C)C(=O)N[C@@H](CC(C)C)C(=O)N[C@@H](CC(=O)O)C(=O)N[C@H](C(N)=O)[C@@H](C)O)C(C)C)C(=O)O)C(=O)O,Ratio EC50,Macaca mulatta,0.8
same,solubility,[1],Insoluble
same,solubility,[2],> 20 mg/mL
same,Ratio EC50,Homo sapiens,0.9
same,EC50,[3],7 pM
same,EC50,[4],9 pM
same,solubility,[5],> 80 mg/mL
same,Stability,Dipeptidyl peptidase 4,Stable
same,Activity,Rhesus monkey [6],7.6%
same,Activity,Rhesus monkey [7],30%
same,Activity,Rhesus monkey [8],Active
same,fold change (FC),Rhesus monkey [9],>3
same,Activity,Rhesus monkey [10],63%
same,Activity,Rhesus monkey [11],50%
same,Activity,Rhesus monkey [12],9.6
same,AUC(0-inf),[13],1.05 µM·h
same,clearance,[14],0.42 mL/min/kg
same,Vd,[15],0.1 L/kg
same,half-life,[16],3 h
same,AUC(0-inf),[17],0.37 µM·h
same,Cmax,[18],25 nM
same,Tmax,[19],5.3 h
same,bioavailability,[20],18%
same,fold change (FC),Rhesus monkey [21],2
same,AUC(0-inf),[22],0.4 µM·h
same,clearance,[23],0.12 mL/min/kg
same,Vd,[24],0.16 L/kg
same,half-life,[25],16 h
same,AUC(0-inf),[26],1.25 µM·h
same,Cmax,[27],30 nM
same,Tmax,[28],18 h
same,bioavailability,[29],63%
same,fold change (FC),Rhesus monkey [30],>3
same,Activity,[31],Non-Toxic
same,Activity,[32],Non-Toxic
same,Activity,Rhesus monkey [33],Active
same,fold change (FC),Rhesus monkey [34],4
